Test results from the EternaBench riboswitch data.

Test system: MS2 coat protein
Assay: apparent Kd, MS2 coat protein; higher = weaker binding; RNA-MaP array; FMN 200 µM where present
Outline: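 Green signal from SNAP-549-labelled MS2 coat protein was normalised to red-channel RNA signal and to the median Fmax of control clusters. The protein was titrated from 0.7 or 1.5 nM, doubling to 3 µM, without and then with constant ligand, over designs transcribed by stalled E. coli RNA polymerase on Illumina sequencing-chip clusters, in 100 mM Tris-HCl pH 7.5, 80 mM KCl, 4 mM MgCl2, BSA, DTT, yeast tRNA and Tween-20. The apparent Kd is the median of filtered per-cluster binding-curve fits.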

[1] = designed as: OFF switch for flavin mononucleotide, no ligand
[2] = ligand present: flavin mononucleotide, designed as: OFF switch for flavin mononucleotide
[3] = designed as: ON switch for flavin mononucleotide, no ligand
[4] = ligand present: flavin mononucleotide, designed as: ON switch for flavin mononucleotide

Row | Sequence | apparent Kd [1] [µM] | apparent Kd [2] [µM] | apparent Kd [3] [µM] | apparent Kd [4] [µM]
1 | AACUGUACAGGAUAUACAUGAGGAUCACCCAUGUGAGAAUUAAGUGGAGAACCACAAAGUAGAAGGGUACAGGA | 0.0448 | 0.286 |  | 
2 | AAUGAUUCAGGAUAUACAUGAGGAUCACCCAUGUUGGUGUCCCUCCCAAAGUUGCAGUGUAGAAGGGAGUCCCG | 0.131 | 0.137 |  | 
3 | AAAGACAGAGGAUAUACAUGAGGAUCACCCAUGUGGCGAAAAAAAAUCCAUUUGGCAUGUAGAAGGCUGUAUGA | 0.144 | 0.129 |  | 
4 | GAGCGAAAGCUCAAUGUCGAUAGCAGAAGGACAUCCAAUAACAUGAAAACAUGAGGAUCACCCAUGUAGGAUAUGCUAUCGACU | 0.00555 | 0.00655 |  | 
5 | UCAUUUAUCACAGGAUAUAUUAGUAUACAGUUGUUUGGCUCUUACAUAUUAAUAGAAGGGUGCAACAUGAGGAUCACCCAUGUA |  |  | 0.262 | 0.102
6 | UGUCGGAGCAUAGGAUAUUACAUGAGGAUCACCCAUGUAUGAACCAAUAGCUGGAAACAGCAAUGUAAGAAGGCUGCUCCGACA | 0.00516 | 0.00898 |  | 
7 | AGAGAAUAGUCAGGAUAUGAGAAUAGAUAGAGCUCAGAAGGGACACAUGAGGAUCACCCAUGUGAAGUCUUGAGGCUGCGUGGA | 0.0149 | 0.0142 |  | 
8 | AUAAAGUGAGGAUAUCCAAUAUAUGACAUGAGGAUCACCCAUGUUUCCACUCGUACCUCCGGAGAAGGCACAUUUU | 0.0321 | 0.0202 |  | 
9 | GGCUACGUUUCGUAGCAGUGUCAUCGAGAAGGCCCUGACAUGAGGAUCACCCAUGUUGUUACAUGGGAGGAUAUCGAUGAUACA |  |  | 0.0125 | 0.00496
10 | UUAUUUUUUGAGGAUAUGCGACGUUUUUUCGUCGUAGAAGGCGAUACAUGAGGAUCACCCAUGUUUAUGGGCAU | 0.0897 | 0.157 |  | 
11 | GUUGCACAAAUUAACAUGAGGAUCACCCAUGUCAAAAGACAUGAGGAUAUGGAUCUGAAGAAGAUCCAGAAGGCAUAGUGCUAA |  |  | 0.37 | 0.0237
12 | GCAUGCAAGUAGAAGGACGGAUAUUUUGAUACCGUAGGAUAUGCAGAAUCAUAUCCACAUGAUAACAUGAGGAUCACCCAUGUA | 0.015 | 0.0137 |  | 
13 | AGAUGCUCGAGUCGACAUGAGGAUCACCCAUGUACAGUUAGUGAGGAUAUCUGAGACACAUAGUAGGAGAAGGCGCGAACGUGA | 0.0844 | 0.192 |  | 
14 | AUACUGAGCGUAAAUUACCUUAACAUGAGGAUCACCCAUGUGGAGGAUAUUGACCUAGCAAAGCUCGAGAAGGCCACUGGGAUG | 0.0175 | 0.0181 |  | 
15 | UGUCGGAGCAGAGGAUAUUACAUGAGGAUCACCCAUGUAGGAACCAAUAGCUGGAAACAGCAAUGUAAGAAGGCUGCUCCGACA | 0.0196 | 0.267 |  | 
16 | GAAUAUUGGAUAAACAUGAGGAUCACCCAUGUAACUAGACAUGAGGAUAUGGAUUCUAAUUGGAUCCAGAAGGUAUCAAUAUUC |  |  | 0.199 | 0.227
17 | GGAGGGACAGCAGGAUAUGAGUGGGACGCACUGUGUACGCGGGUGUGGAUGUCAGAAGGGCUGACAUGAGGAUCACCCAUGUAA |  |  | 0.114 | 0.0554
18 | UAUAAGAACGAAGGAUAUGGUUACAUGAGGAUCACCCAUGUAUUAAUUUUGAUCUAUUUUUAUAACCAGAAGGUCGAGAGUAAA | 0.0362 | 0.0495 |  | 
19 | UCCCUAAGGCAGGCCGACCAUACAUGAGGAUCACCCAUGUCGAGAAGGUGCUCACGGGUGGGUGGCAAGGAUAUCGGGUCGGAU |  |  | 0.0929 | 0.0436
20 | AAAAUGUGAGGAUAUUAGUUGUACGUCAAUAGACGUAUAAGUGAGAAGGCACAUGAGGAUCACCCAUGUUCCUG | 0.0206 | 0.112 |  | 
21 | GCAGGCUUCGAGAAGGACAUGAGGAUCACCCAUGUGCGUGUGAAGCAGCCGUGAGGCUGCAUCAUGUAGGAUAUCGGAGUCUGG | 0.0722 | 0.525 |  | 

Row | Sequence | apparent Kd [1] [µM] | apparent Kd [2] [µM] | apparent Kd [3] [µM] | apparent Kd [4] [µM]
22 | GGUGGCGUGAUAACGCUAGCUAUAACAUGAGGAUCACCCAUGUAGGAUAUCCCGCCGUGAGGGCGGGAGAAGGACAACCGAUGG | 0.0285 | 0.0308 |  | 
23 | AAAAUAAGUGUGAGGAUAUGCUGGUCCUUGGAUCAGCAGAAGGCACAUGAGGAUCACCCAUGUAAUAUAUUUAU | 0.0847 | 0.295 |  | 
24 | AUUUAUGUCAUAGGAUAUAUAAAUAAAUUUAUAACAUGAGGAUCACCCAUGUACUUGGGUAUUAGGUAGAAGGAUGAUAAGAAU |  |  | 0.572 | 0.254
25 | AACAUGUGAGGAUAUUUAAGAAAAGAAAAGAAAGAAAAGAAAAAGAAGGCACAUGAGGAUCACCCAUGUAAGAA | 0.0248 | 0.0358 |  | 
26 | GGAUAGGACAGAGGAUAUACGUGCUAGAGAUACUAGCAAAAUUUCCUCACAUGAGGAUCACCCAUGUAGAAGGCUGUUCUAUCG | 0.0146 | 0.473 |  | 
27 | GGAGGACGAAACAUGAGGAUCACCCAUGUGUUAUAAUUAAUAUAGGAUAUGUUUAUACUUUUUGGGCAGAAGGAUGAUAAUGUU |  |  | 0.0222 | 0.0197
28 | GAAUAGGACAGAGGAUAUACGUGCUAGAGAUACUAGCAAAAUUUCCUCACAUGAGGAUCACCCAUGUAGAAGGCUGUCCUAUCG | 0.0185 | 0.394 |  | 
29 | AUCGUGCAGCUUUGCUGUACGCGUACAUGAGGAUCACCCAUGUAGGAUAUGGUACGCUUUGCGUGCUAGAAGGAUAUGGAGAGG | 0.0169 | 0.0211 |  | 
30 | UAAGAGUGAGGAUAUACGUCGCUGGUCAGGAUGGACGCAUGACAUGAGGAUCACCCAUGUAGAAGGCACAAAAC | 0.0238 | 0.0437 |  | 
31 | UACUUGUUAGGAUAUCUUACAUUUGCAUUAUAGCAACUAUUGGAGAAGGGACAUGAGGAUCACCCAUGUUUGGU | 0.0399 | 0.0482 |  | 
32 | CCUAGUUGGUAAGGAUAUCCUACACUAUUCUGACCCGUGCAAGCUACAUGAGGAUCACCCAUGUGGGAGAAGGUGCGUCAACAU | 0.0101 | 0.0102 |  | 
33 | ACAUUGCGAGGAUAUACAUGAGGAUCACCCAUGUGGUGGCAGAUACGGUAGGACUAGUGUAGAAGGUGUCAUGG | 0.49 | 0.397 |  | 
34 | ACAUGAGGAUCACCCAUGUGAUGAUCUCCCAUGUUAUAUUUCAGAAGGCUCGUGUGUUUGAUGAGAGAGGAUAUGGAAUAUACG | 0.377 | 0.258 |  | 
35 | CAGAAGUCAGGAUAUGCAUGGCGGGACUUGCGUCGUGGCGUGCAGAAGGGACAUGAGGAUCACCCAUGUGGAGG | 0.171 | 0.222 |  | 
36 | GCGCUGCGUCAGAAGGGCCGAAAAGAGAAGAUGGCAGGAUAUGACAUGAGGAUCACCCAUGUACACGUCGCCAUGGGUGUUGGU | 0.184 | 0.0364 |  | 
37 | UUGCCUCAGAACAUGAGGAUCACCCAUGUGCUGCGGGCAACGUAGGAUAUGAUGGUGUGACACCAUCAGAAGGAUGAUGGUACC |  |  | 0.00597 | 0.00581
38 | UUCAGCGAUCAAGGAUAUCUAUAUUCAUGAGGACAUGAGGAUCACCCAUGUUGAUUACCCAUGAGGGAGAAGGUGGACAUGAGG |  |  | 0.0401 | 0.0235
39 | UAUAUAAUAUUACACAUGAGGAUCACCCAUGUACAUGGGAUAGAGGAUAUACAAAUAUUAGUGGUGUAGAAGGUUAAUAUAUAU | 0.266 | 0.071 |  | 
40 | AGCGAGGCAGGAUAUACAUGAGGAUCACCCAUGUGCUUGCAUGGCGUGGAAUGUCGAGGUAGAAGGGCCAUGCC | 0.0213 | 0.0261 |  | 
41 | CACCGUUAGAGAGGAUAUCGUACAUGAGGAUCACCCAUGUAAUAAAUGAGAAUUUCGGAUGUCUGCGAGAAGGCUCGAAUCGGC | 0.0346 | 0.0279 |  | 
42 | UCGUUGUCAGGAUAUCGUUAAUUUAAUUGUUUGUAUUAGUUCGAGAAGGGACAUGAGGAUCACCCAUGUUUGCU | 0.031 | 0.0868 |  | 
